Measured values from paper PMC7238799 (Pulmonary Circulation, 2020).

Assays:
[1] = system: prostacyclin (IP) receptor; settings: cited from earlier work
Single ascending dose = type: in vivo, human; settings: for Tmax / AUC(0-inf) / AUC(0-t) / Cmax: both, human, plasma, po
Method in brief: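 Healthy subjects received one oral immediate-release capsule dose of test compound (30–200 µg) or placebo, with food withheld 1 h after dosing. K₂EDTA blood was drawn pre-dose, at 0.25–120 h, then every 24 h through Day 14. Samples were chilled, centrifuged and frozen at –20 ℃. Plasma was assayed by LC-MS/MS (0.03–15.0 ng/mL). Noncompartmental, linear-trapezoidal parameters are reported as mean (SD), with Tmax as median (min–max).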

[2] = system: rat monocrotaline model of PAH; settings: oral; cited from earlier work
healthy subjects = assay: Single ascending dose; type: in vivo, human
Method in brief: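 Subjects received a single oral dose of test compound or identical-appearing placebo capsule and were kept as in-patients. Over seven days, adverse events, vital signs, 12-lead ECG and safety labs (serum chemistry, hematology, urinalysis) were assessed at multiple time points. Data were summarized descriptively by treatment group.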

[3] = total ralinepag, all single doses, n = 24

O=C(O)COC[C@H]1CC[C@H](COC(=O)N(c2ccccc2)c2ccc(Cl)cc2)CC1 [ralinepag]
Maximal cAMP stimulation (efficacy percentage relative to iloprost) [1]: 67% | Type of IP receptor agonism [1]: strong partial agonist | Functional potency relative to ACT-333679 ([1]; greater potency than selexipag active metabolite): 6–8 fold | Tmax (Single ascending dose): 1 to 1.5 h | AUC(0-inf) (Single ascending dose; 30 ug): 17.3 ng·h/mL | AUC(0-t) (Single ascending dose; 30 ug): 15.9 ng·h/mL | Cmax (Single ascending dose; 30 ug): 0.949 ng/mL | Tmax (Single ascending dose; 30 ug): 1 h | AUC(0-inf) (Single ascending dose; 50 ug): 22.8 ng·h/mL | AUC(0-t) (Single ascending dose; 50 ug): 21.5 ng·h/mL | Cmax (Single ascending dose; 50 ug): 1.49 ng/mL | Tmax (Single ascending dose; 50 ug): 1.25 h | AUC(0-inf) (Single ascending dose; 100 ug): 42.6 ng·h/mL | AUC(0-t) (Single ascending dose; 100 ug): 41.2 ng·h/mL | Cmax (Single ascending dose; 100 ug): 2.65 ng/mL | Tmax (Single ascending dose; 100 ug): 1.5 h | AUC(0-inf) (Single ascending dose; 200 ug): 103 ng·h/mL | AUC(0-t) (Single ascending dose; 200 ug): 101 ng·h/mL | Cmax (Single ascending dose; 200 ug): 6.17 ng/mL | Tmax (Single ascending dose; 200 ug): 1.25 h | Dose proportionality of Cmax and AUC (Single ascending dose; single doses from 30 to 200 µg): approximately dose proportional | Efficacy in rat monocrotaline model of PAH [2]: dose-dependent oral efficacy | SAEs recorded (healthy subjects; any doses tested): no SAEs | Vital signs, ECGs, safety laboratory tests (healthy subjects; any single dose level): no clinically significant safety issues | Abdominal pain, subjects (%) (healthy subjects; single oral dose 30 µg, n = 6): 0 | Flushing, subjects (%) (healthy subjects; single oral dose 30 µg, n = 6): 0 | Headache, subjects (%) (healthy subjects; single oral dose 30 µg, n = 6): 2 (33.3%) | Nausea, subjects (%) (healthy subjects; single oral dose 30 µg, n = 6): 0 | Number of AEs reported (healthy subjects; single oral dose 30 µg, n = 6): 2 | Pain in jaw, subjects (%) (healthy subjects; single oral dose 30 µg, n = 6): 0 | Total (%) subjects with at least one AE (healthy subjects; single oral dose 30 µg, n = 6): 2 (33.3%) | Vomiting, subjects (%) (healthy subjects; single oral dose 30 µg, n = 6): 0 | Abdominal pain, subjects (%) (healthy subjects; single oral dose 50 µg, n = 6): 1 (16.7%) | Flushing, subjects (%) (healthy subjects; single oral dose 50 µg, n = 6): 0 | Headache, subjects (%) (healthy subjects; single oral dose 50 µg, n = 6): 5 (83.3%) | Nausea, subjects (%) (healthy subjects; single oral dose 50 µg, n = 6): 1 (16.7%) | Number of AEs reported (healthy subjects; single oral dose 50 µg, n = 6): 11 | Pain in jaw, subjects (%) (healthy subjects; single oral dose 50 µg, n = 6): 2 (33.3%) | Total (%) subjects with at least one AE (healthy subjects; single oral dose 50 µg, n = 6): 5 (83.3%) | Vomiting, subjects (%) (healthy subjects; single oral dose 50 µg, n = 6): 0 | Abdominal pain, subjects (%) (healthy subjects; single oral dose 100 µg, n = 6): 1 (16.7%) | Flushing, subjects (%) (healthy subjects; single oral dose 100 µg, n = 6): 1 (16.7%) | Headache, subjects (%) (healthy subjects; single oral dose 100 µg, n = 6): 5 (83.3%) | Nausea, subjects (%) (healthy subjects; single oral dose 100 µg, n = 6): 2 (33.3%) | Number of AEs reported (healthy subjects; single oral dose 100 µg, n = 6): 17 | Pain in jaw, subjects (%) (healthy subjects; single oral dose 100 µg, n = 6): 3 (50.0%) | Total (%) subjects with at least one AE (healthy subjects; single oral dose 100 µg, n = 6): 6 (100%) | Vomiting, subjects (%) (healthy subjects; single oral dose 100 µg, n = 6): 2 (33.3%) | Tolerability of the 200 µg single dose (healthy subjects; single oral dose 200 µg): not at 200 µg due to AEs of nausea and vomiting | Flushing, subjects (%) (healthy subjects; single oral dose 200 µg, n = 6): 1 (16.7%) | Headache, subjects (%) (healthy subjects; single oral dose 200 µg, n = 6): 5 (83.3%) | Nausea, subjects (%) (healthy subjects; single oral dose 200 µg, n = 6): 3 (50.0%) | Number of AEs reported (healthy subjects; single oral dose 200 µg, n = 6): 21 | Pain in jaw, subjects (%) (healthy subjects; single oral dose 200 µg, n = 6): 1 (16.7%) | Total (%) subjects with at least one AE (healthy subjects; single oral dose 200 µg, n = 6): 6 (100%) | Vomiting, subjects (%) (healthy subjects; single oral dose 200 µg, n = 6): 6 (100%) | Tolerated single dose (healthy subjects; single oral dose, IR capsule, healthy subjects): up to 100 µg | Abdominal pain, subjects (%) (healthy subjects; [3]): 3 (12.5%) | Flushing, subjects (%) (healthy subjects; [3]): 2 (8.3%) | Headache, subjects (%) (healthy subjects; [3]): 17 (70.8%) | Nausea, subjects (%) (healthy subjects; [3]): 6 (25.0%) | Number of AEs reported (healthy subjects; [3]): 51 | Pain in jaw, subjects (%) (healthy subjects; [3]): 6 (25.0%) | Total (%) subjects with at least one AE (healthy subjects; [3]): 19 (79.2%) | Vomiting, subjects (%) (healthy subjects; [3]): 8 (33.3%)
